# Assay outcomes from PubChem BioAssay.
# SKN-1 block = inhibitors of C. elegans SKN-1; C. elegans VP596 Pgst-4::GFP/RFP ratio, acrylamide-induced, 24 h; inhibition, % at 21.8 µM; 0.49% of 360,000 active; AID 624304;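 active = interference check ratio from 0.5 to 1.5 plus GFP to RFP signal ratio inhibition reaching or exceeding a fixed threshold, cut at about 30% in these data, passing the limit was not always enough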
# Cneo AK release = causes C. neoformans cell lysis | adenylate kinase release luminescence, 4 h; normalised: neutral wells 0, clomiphene wells 100 | lysis activity, % at 15 µM | 0.2% of 360,000 active;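 active = mean lysis activity across replicates of at least 80%, whatever share of replicates individually reach that level; inactive = mean lysis activity below 80%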
#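 Material: C. neoformans cells | Amount: Yeast cell density of 5 × 10^6 cells/mL | Medium: Fresh YPD growth medium | Dosing: Single dose | Times: Static 4 h at 37 °C with compound, 1 h detection | Detection: AK luminescence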
# hiPSC survival = hiPSC single-cell survival enhancement. ATPlite luminescence; 100% = ROCK inhibitor wells, 0% = DMSO. survival enhancement, % at 20 µM. 0.044% of 360,000 active. AID 602274; in the data active = survival enhancement above about 18%;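 also: cells exposed to compounds for 16 hours before the ATP read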
# rRNA inh HTS = inhibits bacterial ribosomal RNA function over humanized ribosomes | GFP signal change (wild-type ribosome), % (concentration not given with the values) | E. coli WT GFP vs humanized-ribosome RFP mutants, fluorescence, 24 h; active compounds read low; DMSO median 0, no signal -100 | 1.6% of 350,000 active | AID 720706;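 active = significant combined selectivity score with lowered wild-type GFP, culture density cut under 30%, mutant RFP and density less affected; inactive = any of these conditions unmet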
# DAGLB inhibitor = blocks human DAGLB lipase activity; HEK293T DAGLB membrane lysate, EnzChek fluorogenic substrate; 0.059% of 340,000 active; inhibition, % at 5.17 µM; in the data active = inhibition above about 34%;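 also: 0% = enzyme with vehicle and 100% = wells lacking enzyme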
# Target sequence (Q8NCG7 whole entry, looked up): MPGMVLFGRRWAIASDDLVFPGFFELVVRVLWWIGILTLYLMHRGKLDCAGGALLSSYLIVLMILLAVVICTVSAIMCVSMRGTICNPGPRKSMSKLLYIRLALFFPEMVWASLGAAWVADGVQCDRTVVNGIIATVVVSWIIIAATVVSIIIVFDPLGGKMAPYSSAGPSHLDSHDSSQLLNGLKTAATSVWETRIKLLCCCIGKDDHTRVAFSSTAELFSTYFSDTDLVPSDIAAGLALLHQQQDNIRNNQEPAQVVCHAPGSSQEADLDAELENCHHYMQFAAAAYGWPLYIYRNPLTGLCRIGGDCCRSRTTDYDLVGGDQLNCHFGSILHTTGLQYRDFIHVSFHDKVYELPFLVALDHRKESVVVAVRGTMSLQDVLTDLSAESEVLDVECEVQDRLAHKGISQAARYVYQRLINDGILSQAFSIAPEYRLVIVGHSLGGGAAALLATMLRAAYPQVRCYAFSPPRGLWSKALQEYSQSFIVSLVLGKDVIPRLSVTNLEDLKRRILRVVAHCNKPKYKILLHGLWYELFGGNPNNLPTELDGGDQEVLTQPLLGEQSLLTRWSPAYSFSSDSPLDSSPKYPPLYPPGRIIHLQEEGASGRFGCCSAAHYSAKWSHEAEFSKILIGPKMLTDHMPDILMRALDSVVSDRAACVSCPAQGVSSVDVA
# MT1-MMP act inh = MT1-MMP (human) activation inhibition. AID 651647. 0.061% of 360,000 active. P50281. GFP/RFP ratio change, % at 20 µM. HT1080 RFP-PRO-GFP cells, GFP/RFP ratio fluorescence, overnight; percent of plate control window, DMSO zero;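 active = GFP/RFP ratio change of at least 30% with cell ATP level not reduced by more than half and red fluorescence within 50% of control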
#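 Compound: 20 µM single dose, 1% DMSO / System: HT1080 RFP-PRO-GFP cells / Controls: DMSO and RFP-L50D-GFP cell wells / Read-out basis: GFP/RFP fluorescence ratio / Schedule: overnight compound exposure at 37 °C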
# The depositor's hits bear a star; x = no result given; ! = not confirmed by another sample. Shown are actives, neighbours in structure and some others; about 1.8% of the full set was active somewhere.
SMILES,SKN-1 block,Cneo AK release,hiPSC survival,rRNA inh HTS,DAGLB inhibitor,MT1-MMP act inh
CCN(CC)C(=O)CSc1nc2ccccc2c(=O)n1CC,-3.8,2.9,5.4,x,-0.1,0.1
Cc1cc(OCCn2cc(/C(N)=N/O)c3ccccc32)ccc1Cl,9.0,-2.0,-2.5,-40.0*,-0.1,3.3
O=C(C[C@@H]1CC[C@@H](NC(=O)CN2CCOCC2)[C@H](CO)O1)NCc1cccc(F)c1,x,-4.9,x,3.3,x,x
O=C(Nc1ccc(Cl)c(Cl)c1)N[C@@H]1CC[C@H](CCn2cc(C3CCCCC3)nn2)O[C@H]1CO,x,0.4,x,-46.2*,x,x
O=C(Nc1cccc2ccccc12)OCc1ccccc1,-15.9,-0.1,-0.2,9.3,-5.9,-0.4
O=C([C@H]1[C@H](CO)[C@H]2Cn3c(cccc3=O)[C@H]2N1CCC(F)(F)F)N1CCCCC1,x,92.5*,x,2.9,x,x
CO[C@@H]1CN(C)C(=O)c2ccc(NC(=O)Nc3ccccc3F)cc2OC[C@H](C)N(C(C)=O)C[C@H]1C,x,-0.8,x,-1.9,x,x
CCOc1ccccc1NC(=O)c1ccc(OCC)c([N+](=O)[O-])c1,-2.9,x,-0.9,14.6,-6.3,7.6
COC(=O)c1ccc(CN2CC(=O)N3[C@@H](CO)[C@H](c4ccc(-c5cccnc5)cc4)[C@@H]3C2)cc1,x,x,x,2.1,x,x
Cc1cc(N2C(=O)C(O)=C(C(=O)c3cc4ccccc4o3)C2c2ccc(Cl)cc2)no1 (stereo not drawn),14.0,-2.1,0.2,-24.2*,14.2,-1.4
Cc1ccc(NCc2nnc(SCC(=O)c3ccc4c(c3)OCCO4)o2)c(C)c1,-7.8,-1.5,-0.5,-35.9*,0.7,5.7
COc1cccc(NC(=O)N2CC(=O)N3[C@H](CO)[C@H](c4ccc(C#CC5CCCC5)cc4)[C@@H]3C2)c1,x,x,x,2.1,x,x
Cc1noc(C)c1NC(=O)Nc1ccc2c(c1)C(=O)N([C@H](C)CO)C[C@@H](C)[C@H](CN(C)S(C)(=O)=O)OCCCC[C@@H](C)O2,x,103.1*,x,2.6,x,x
Cc1nc(C(=O)NNC(=O)c2cccc(Cl)c2)c(C(F)(F)F)o1,-4.8,-5.8,0.0,-27.2*,3.0,4.6
COC(=O)c1cc2oc3ccccc3c2n1Cc1ccccn1,-8.0,5.0,-4.6,-44.0*,-4.4,-1.0
O=C(/C=C/c1ccc(Cl)c([N+](=O)[O-])c1)Nc1ccc(NC(=O)c2ccco2)cc1,6.1,x,0.5,3.6,1.2,-0.6
O=C(Nc1nc2c(Cl)ccc(Cl)c2s1)C1CC1,15.1,-1.4,-0.1,-4.1,3.4,-13.2
COc1ccc(NC(=O)N2CC[C@@H]3[C@@H](CO)N(C)c4ccc(-c5ccccc5F)cc4[C@@H]32)cc1,x,10.5,x,-2.0,x,x
COc1cccc(C(=O)NNC(=O)Cc2ccc(Cl)cc2)c1,-15.9,0.7,-0.8,-20.6*,1.2,0.9
Nc1ccc(N=Nc2ccccc2O)c(N)c1,23.0,-2.8,-0.1,-40.3*,x,28.0
COc1ccc(C(C)=O)cc1CSc1nnc(-c2ccccc2O)n1-c1ccccc1,1.8,x,0.9,-26.6*,-2.8,3.7
CCOc1ccc(-n2c(-c3ccccc3)c[n+]3c2CCCCC3)cc1,2.4,x,-5.0,-43.0*,3.7,-16.2
COc1cccc(NC(=O)N[C@H]2C=C[C@@H](CC(=O)Nc3ccc(-c4ccccc4)cc3)O[C@H]2CO)c1,x,-1.9,x,-58.2,x,x
CC(C)C#Cc1cnc2c(c1)C(=O)N([C@@H](C)CO)C[C@@H](C)[C@@H](CN(C)C(=O)c1ccc3c(c1)OCO3)O2,x,x,x,1.2,x,x
Cc1nonc1C(=O)N/N=C/c1ccc(O)cc1O,0.4,3.5,1.4,-22.4*,3.1,-5.0
SMILES,SKN-1 block,Cneo AK release,hiPSC survival,rRNA inh HTS,DAGLB inhibitor,MT1-MMP act inh
COc1ccc2c3c(n(C)c2c1)[C@H](CO)N(C(=O)CN(C)C)CC31CCN(C(=O)NC(C)C)CC1,x,x,x,3.4,x,x
COc1ccc(C(=O)C2CCN(CC(=O)Nc3cc(C)cc(C)c3)CC2)cc1,-0.6,9.4,-0.3,-31.2,-4.7,3.5
O=C(c1ccc(Cl)c(Cl)c1)N1CCOCC1,-9.0,0.8,-0.1,x,-0.3,-0.5
N/C(=N\OC(=O)Cc1cccs1)c1ccc(Br)cc1,60.7*,-2.5,0.9,-1.3,-9.9,1.0
CCCC#Cc1ccc2c(c1)O[C@@H](CN(C)C(=O)C1CCCCC1)[C@@H](C)CN([C@@H](C)CO)S2(=O)=O,x,x,x,-3.6,x,x
COc1ccc(N2C(=O)C3C4C=CC(c5ccccc5)(C3C2=O)C2C(=O)N(c3ccc(OC)cc3)C(=O)C42)cc1 (stereo not drawn),-1.1,x,1.7,13.7,-1.5,0.8
C[C@@H]1CN([C@@H](C)CO)C(=O)c2cc(NC(=O)CCC(F)(F)F)ccc2O[C@@H](C)CCCCO[C@H]1CN(C)C(=O)Nc1cccc2ccccc12,x,38.7,x,1.3,x,x
Cc1cc(N2C(=O)C(O)=C(C(=O)c3cc4ccccc4o3)C2c2cccc(Cl)c2)no1 (stereo not drawn),-2.5,-3.5,-0.4,-2.2,10.5,0.5
CN1CCN(C2Cc3ccccc3Sc3cc(C(F)(F)F)ccc32)CC1 (stereo not drawn),x,x,x,-51.0,x,x
COCC(=O)Nc1ccc2c(c1)C(=O)N(C)C[C@H](OC)[C@H](C)CN(C(=O)Cc1cccnc1)[C@H](C)CO2,x,-4.1,x,4.8,x,x
Cc1ccc(-c2ccc([C@@H]3[C@@H](CO)N4CCCCN(C(=O)c5ccc(F)cc5)C[C@@H]34)cc2)cc1,x,-2.8,x,-25.4,x,x
C[C@H]1C[C@H]2[C@@H]3CCC4=CC(=O)C=C[C@]4(C)[C@@]3(F)[C@@H](O)C[C@]2(C)[C@@]1(O)C(=O)CO,-6.9,0.2,-0.4,x,1.1,-1.3
COc1cccc(S(=O)(=O)Nc2ccc3c(c2)C(=O)N(C)C[C@H](OC)[C@H](C)CN[C@H](C)CO3)c1,x,-0.9,x,2.1,x,x
Fc1ccc(OCc2nc3ccccc3s2)cc1,38.3*,x,-1.5,-12.1,-6.8,-4.3
O=C1c2cc(Br)ccc2OC2C=CC=CC12 (stereo not drawn),42.0*,-1.3,-0.5,4.0,-5.6,2.7
CCc1nnc(N/N=C/c2ccc(-c3ccc([N+](=O)[O-])cc3)o2)n1N,4.7,x,-1.0,-36.8*,7.7,-4.3
CCOC(=O)C1=C(CN2CCSCC2)NC(=O)NC1c1cc(C)ccc1C (stereo not drawn),-2.6,1.5,0.4,x,4.6,-2.9
Cc1ccc(-c2nc(=S)c3c(n2CCN2CCOCC2)CC(C)(C)OC3)cc1,35.7*,15.4,-2.8,x,0.0,-5.7
C=CCOC(=O)C1=C[C@H](c2coc3ccccc3c2=O)C[C@H](OCc2ccc(CO)cc2)O1,5.2,-4.3,4.6,-21.0*,0.4,-3.6
O=C1c2ccccc2C(=O)c2c(NCc3cccnc3)cccc21,42.8*,0.9,-0.3,x,12.0,28.2
Cc1noc(C)c1NC(=O)N(C)C[C@H]1OCCCC[C@@H](C)Oc2ccc(NC(=O)NC(C)C)cc2C(=O)N([C@H](C)CO)C[C@H]1C,x,100.3*,x,3.5,x,x
